Data as given in ChEMBL document CHEMBL1145012, “New benzo[h][1,6]naphthyridine and azepino[3,2-c]quinoline derivatives as selective antagonists of 5-HT4 receptors: binding profile and pharmacological characterization” (J Med Chem, 2003).

What was measured:
[1] = biological target: 5-hydroxytryptamine receptor 4 (Cavia porcellus) (UniProt O70528); assay: Ability to displace [3H]GR-113808 from 5-hydroxytryptamine 4 receptor at concentration of 10e-6 M in guinea pig
Outline: (§1)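 Guinea pig striatal membranes (males, 220–224 g) in 50 mM HEPES pH 7.4, incubated in duplicate at 37 °C for 30 min with 0.6 nM [3H]GR 113808. Filtration on polyethylenimine-soaked GF/B filters. Nonspecific binding with 10 μM 5-HT. Screened as percent inhibition at 10⁻⁶ and 10⁻⁸ M; Ki derived for compounds giving over 40% inhibition at 10⁻⁸ M.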

[2] = biological target: 5-hydroxytryptamine receptor 4 (Cavia porcellus) (UniProt O70528); assay: Ability to displace [3H]GR-113808 from 5-hydroxytryptamine 4 receptor at concentration of 10e-8 M in guinea pig; outline: as §1
[3] = biological target: 5-hydroxytryptamine receptor 4 (Cavia porcellus, UniProt O70528); assay: Ability to displace [3H]GR-113808 from 5-hydroxytryptamine 4 receptor; outline: as §1
[4] = biological target: Beta-2 adrenergic receptor (Homo sapiens) (UniProt P07550); assay: Ability to displace [3H]-CGP-12,177 from adrenergic Beta-2 adrenergic receptor at concentration of 10e-5 M
[5] = biological target: 5-hydroxytryptamine receptor 6 (Homo sapiens) (UniProt P50406); assay: Ability to displace [125I]LSD […] from 5-hydroxytryptamine 6 receptor at concentration of 10e-6 M
[6] = biological target: Histamine H1 receptor (Homo sapiens) (UniProt P35367); assay: Ability to displace [3H]mepyramine from histamine H1 receptor at concentration of 10e-7 M
Mus musculus [7] = assay: Compound was tested at subtoxic doses of 12.5-25-50 mg/kg in mice; Symptoms are Hypoactivity,relaxation,Passivity.; format: ADME, organism-based; conditions: in vivo
[8] = biological target: 5-hydroxytryptamine receptor 2A (Homo sapiens, UniProt P28223); assay: Ability to displace [3H]-ketanserin from 5-hydroxytryptamine 2A receptor
[9] = biological target: Histamine H2 receptor (Rattus norvegicus) (UniProt P25102); assay: Ability to displace [3H]tiotidine from histamine-H2 receptor at concentration of 10e-7 M
[10] = biological target: Histamine H2 receptor (Rattus norvegicus) (UniProt P25102); assay: Ability to displace [3H]tiotidine from histamine-H2 receptor at concentration of 10e-5 M
[11] = biological target: Sodium-dependent dopamine transporter (Rattus norvegicus) (UniProt P23977); assay: Ability to recapture DA by displace [3H]GBR-12935 from dopamine transporter at concentration of 10e-5 M
[12] = biological target: Beta-2 adrenergic receptor (Homo sapiens) (UniProt P07550); assay: Ability to displace [3H]CGP-12177 from Beta-2 adrenergic receptor at concentration of 10e-7 M
[13] = biological target: 5-hydroxytryptamine receptor 6 (Homo sapiens) (UniProt P50406); assay: Ability to displace [125I]LSD […] from 5-hydroxytryptamine 6 receptor at concentration of 10e-8 M
Vasopressin V1b receptor = Vasopressin V1b receptor (Rattus norvegicus, UniProt P48974); assay: Ability to displace [3H]AVP from vasopressin V1 receptor
[14] = biological target: Histamine H1 receptor (Homo sapiens) (UniProt P35367); assay: Ability to displace [3H]-mepyramine from histamine H1 receptor at concentration of 10e-5 M
D(2) dopamine receptor = D(2) dopamine receptor (Homo sapiens, UniProt P14416); assay: Ability to displace [3H]YM-0915 from Dopamine receptor D2
[15] = Ability to recaprure NAD using [3H]-nisoxatine at concentration of 10e-7 M
[16] = biological target: 5-hydroxytryptamine receptor 2C (Homo sapiens, UniProt P28335); assay: Ability to displace [3H]mesulergine from 5-hydroxytryptamine 2C receptor
Mus musculus [17] = assay: Antinociceptive activity in the mouse writhing test before administration of the compound; format: functional
Outline: (§2)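 Male OF1 mice (20–24 g), groups of eight. Compounds in saline given ip (10 mL/kg) 15 min before ip 0.6% aqueous acetic acid (10 mL/kg). Stretches per animal counted over 10 min, starting 10 min after acid. Stretch defined as back arching, pelvic rotation and hind limb extension. Data are mean ± SEM; ANOVA then Fisher PLSD.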

[18] = biological target: 5-hydroxytryptamine receptor 7 (Homo sapiens) (UniProt P34969); assay: Ability to displace [125I]LSD […] from 5-hydroxytryptamine 7 receptor at concentration of 10e-8 M
Vasopressin V2 receptor = Vasopressin V2 receptor (Sus scrofa, UniProt P32307); assay: Ability to displace [3H]AVP from Vasopressin V2 receptor
[19] = biological target: Beta-1 adrenergic receptor (Homo sapiens) (UniProt P08588); assay: Ability to displace [3H]CGP-12177 from Beta-1 adrenergic receptor at concentration of 10e-7 M
[20] = biological target: Sodium-dependent dopamine transporter (Rattus norvegicus) (UniProt P23977); assay: Ability to recapture DA by displace [3H]GBR-12935 from dopamine transporter at concentration of 10e-7 M
[21] = biological target: 5-hydroxytryptamine receptor 7 (Homo sapiens) (UniProt P34969); assay: Ability to displace [125I]LSD […] from 5-hydroxytryptamine 7 receptor at concentration of 10e-6 M
Mus musculus [22] = assay: Antinociceptive activity in the mouse writhing test after intraperitoneal dose of 0.1 mg/kg; p<0.05.; format: functional; outline: as §2
[23] = biological target: Sodium-dependent serotonin transporter (Homo sapiens) (UniProt P31645); assay: Ability to recapture 5-HT by displacing [3H]paroxetine at serotonin transporter at concentration of 10e-5 M
[24] = biological target: Sodium-dependent serotonin transporter (Homo sapiens) (UniProt P31645); assay: Ability to recapture 5-HT by displace [3H]paroxetine at serotonin transporter at concentration of 10e-7 M
Mus musculus [25] = assay: Antinociceptive activity in the mouse writhing test after intraperitoneal dose of 1 mg/kg; p<0.01; format: functional; outline: as §2
[26] = biological target: 5-hydroxytryptamine receptor 4 (Mus musculus, UniProt P97288); assay: Ability to displace [3H]GR-113808 from mouse 5-hydroxytryptamine 4 receptor in COS7 cells; format: cell-based, COS-7
Mus musculus [27] = assay: Compound was tested at toxic doses of 12.5-25-50 mg/kg in mice; Convulsions.; format: ADME, organism-based; conditions: in vivo
Mus musculus [28] = assay: Antinociceptive activity in the mouse writhing test after intraperitoneal dose of 0.01 mg/kg; format: functional; outline: as §2
[29] = biological target: 5-hydroxytryptamine receptor 1A (Mus musculus, UniProt Q64264); assay: Ability to displace [3H]8-OH-DPAT from 5-hydroxytryptamine 1A receptor
[30] = Lethal dose of the compound; format: ADME
Outline: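 Male OF1 mice (20–24 g), in groups of four, received graded ip doses (12.5, 25, 50 mg/kg) in saline (10 mL/kg).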

[31] = biological target: 5-hydroxytryptamine receptor 2B (Homo sapiens, UniProt P41595); assay: Ability to displace [3H]5-HT from 5-hydroxytryptamine 2B receptor
[32] = Ability to recaprure NAD using [3H]nisoxetine at concentration of 10e-5 M
[33] = biological target: Beta-1 adrenergic receptor (Homo sapiens) (UniProt P08588); assay: Ability to displace [3H]CGP-12177 from Beta-1 adrenergic receptor at concentration of 10e-5 M
D(1A) dopamine receptor = D(1A) dopamine receptor (Mus musculus, UniProt Q61616); assay: Ability to displace [3H]SCH-23390 from Dopamine receptor D1
Mus musculus [34] = assay: Antinociceptive activity in the mouse writhing test after intraperitoneal dose of 0.1 mg/kg; format: functional; outline: as §2
Mus musculus [35] = assay: Antinociceptive activity in the mouse writhing test after intraperitoneal dose of 1 mg/kg; format: functional; outline: as §2
Mus musculus [36] = assay: Compound was tested at subtoxic dose of 25 mg/kg in mice; Symptoms are hyperactivity, irritability, stereotypy.; format: ADME, organism-based; design: dose 25 mg/kg; conditions: in vivo
Mus musculus [37] = assay: Antinociceptive activity in the mouse writhing test after intraperitoneal dose of 5 mg/kg; format: functional; outline: as §2
Mus musculus [38] = assay: Antinociceptive activity in the mouse writhing test after intraperitoneal dose of 30 mg/kg; format: functional; outline: as §2

Sequence of 5-hydroxytryptamine receptor 4 (Cavia porcellus, UniProt O70528) (O70528 whole entry): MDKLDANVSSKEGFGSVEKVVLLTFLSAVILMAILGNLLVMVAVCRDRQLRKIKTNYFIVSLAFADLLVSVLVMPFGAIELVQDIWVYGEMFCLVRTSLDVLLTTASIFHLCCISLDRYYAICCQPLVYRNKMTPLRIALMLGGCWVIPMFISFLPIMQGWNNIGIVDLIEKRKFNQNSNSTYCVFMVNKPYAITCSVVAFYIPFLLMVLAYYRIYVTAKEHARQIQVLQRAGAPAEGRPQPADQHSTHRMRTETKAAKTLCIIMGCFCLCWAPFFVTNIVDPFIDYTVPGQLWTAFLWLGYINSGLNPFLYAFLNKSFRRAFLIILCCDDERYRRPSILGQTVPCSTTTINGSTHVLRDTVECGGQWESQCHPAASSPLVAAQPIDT
Sequence of 5-hydroxytryptamine receptor 4 (Cavia porcellus) (O70528 whole entry): as above
Sequence of Histamine H2 receptor (Rattus norvegicus) (P25102 whole entry): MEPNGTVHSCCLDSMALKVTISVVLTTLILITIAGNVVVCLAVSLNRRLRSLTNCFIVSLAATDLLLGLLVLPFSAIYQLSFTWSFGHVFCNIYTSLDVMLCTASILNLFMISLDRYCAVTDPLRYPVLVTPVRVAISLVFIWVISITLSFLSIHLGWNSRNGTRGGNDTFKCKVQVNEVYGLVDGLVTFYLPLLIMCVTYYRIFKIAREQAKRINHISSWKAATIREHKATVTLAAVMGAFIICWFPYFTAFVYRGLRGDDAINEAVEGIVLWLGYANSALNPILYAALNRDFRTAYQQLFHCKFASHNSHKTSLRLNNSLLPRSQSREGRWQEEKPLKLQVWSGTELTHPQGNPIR
Sequence of Beta-1 adrenergic receptor (Homo sapiens) (P08588 whole entry, looked up): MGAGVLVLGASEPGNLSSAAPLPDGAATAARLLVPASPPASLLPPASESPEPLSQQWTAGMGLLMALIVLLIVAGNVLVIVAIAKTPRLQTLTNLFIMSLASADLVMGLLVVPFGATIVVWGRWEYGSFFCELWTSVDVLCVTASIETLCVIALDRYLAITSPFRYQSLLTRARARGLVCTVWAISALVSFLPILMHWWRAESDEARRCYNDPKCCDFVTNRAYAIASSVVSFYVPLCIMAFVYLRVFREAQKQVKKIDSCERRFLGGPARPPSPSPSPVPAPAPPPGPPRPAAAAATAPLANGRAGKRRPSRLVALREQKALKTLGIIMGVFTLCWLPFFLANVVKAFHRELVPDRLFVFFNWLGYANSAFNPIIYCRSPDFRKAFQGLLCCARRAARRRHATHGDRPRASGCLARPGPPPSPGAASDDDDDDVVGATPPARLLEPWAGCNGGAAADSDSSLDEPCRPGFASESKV
Sequence of Histamine H1 receptor (Homo sapiens) (P35367 whole entry): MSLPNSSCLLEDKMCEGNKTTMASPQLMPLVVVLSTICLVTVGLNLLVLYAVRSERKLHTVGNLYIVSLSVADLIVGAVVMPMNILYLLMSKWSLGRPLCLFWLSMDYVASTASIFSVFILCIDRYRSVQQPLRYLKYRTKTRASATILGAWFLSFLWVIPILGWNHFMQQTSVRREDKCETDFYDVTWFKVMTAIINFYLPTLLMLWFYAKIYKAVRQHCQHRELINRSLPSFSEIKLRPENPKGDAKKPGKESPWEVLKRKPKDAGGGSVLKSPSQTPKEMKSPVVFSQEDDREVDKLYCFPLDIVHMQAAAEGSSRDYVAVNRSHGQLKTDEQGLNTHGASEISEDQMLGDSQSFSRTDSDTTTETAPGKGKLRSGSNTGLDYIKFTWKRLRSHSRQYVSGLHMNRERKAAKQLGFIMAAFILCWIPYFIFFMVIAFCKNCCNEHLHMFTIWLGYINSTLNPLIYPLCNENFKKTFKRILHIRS
Sequence of Sodium-dependent dopamine transporter (Rattus norvegicus) (P23977 whole entry): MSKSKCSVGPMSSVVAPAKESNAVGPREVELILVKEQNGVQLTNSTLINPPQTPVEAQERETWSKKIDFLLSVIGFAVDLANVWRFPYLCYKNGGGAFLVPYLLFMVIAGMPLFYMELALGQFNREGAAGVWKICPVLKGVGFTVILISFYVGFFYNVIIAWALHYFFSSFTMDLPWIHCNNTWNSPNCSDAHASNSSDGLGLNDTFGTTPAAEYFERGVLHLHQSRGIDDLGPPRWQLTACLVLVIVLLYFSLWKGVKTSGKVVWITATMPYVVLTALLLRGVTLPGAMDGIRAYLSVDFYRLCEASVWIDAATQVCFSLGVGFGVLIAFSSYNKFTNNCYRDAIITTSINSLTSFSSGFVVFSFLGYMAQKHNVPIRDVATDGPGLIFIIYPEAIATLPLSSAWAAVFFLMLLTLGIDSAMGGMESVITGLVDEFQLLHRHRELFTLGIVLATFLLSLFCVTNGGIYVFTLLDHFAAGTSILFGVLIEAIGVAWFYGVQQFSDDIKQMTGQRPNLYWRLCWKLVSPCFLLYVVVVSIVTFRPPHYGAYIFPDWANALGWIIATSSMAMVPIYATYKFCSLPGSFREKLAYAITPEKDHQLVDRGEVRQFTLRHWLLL
Sequence of 5-hydroxytryptamine receptor 7 (Homo sapiens) (P34969 whole entry): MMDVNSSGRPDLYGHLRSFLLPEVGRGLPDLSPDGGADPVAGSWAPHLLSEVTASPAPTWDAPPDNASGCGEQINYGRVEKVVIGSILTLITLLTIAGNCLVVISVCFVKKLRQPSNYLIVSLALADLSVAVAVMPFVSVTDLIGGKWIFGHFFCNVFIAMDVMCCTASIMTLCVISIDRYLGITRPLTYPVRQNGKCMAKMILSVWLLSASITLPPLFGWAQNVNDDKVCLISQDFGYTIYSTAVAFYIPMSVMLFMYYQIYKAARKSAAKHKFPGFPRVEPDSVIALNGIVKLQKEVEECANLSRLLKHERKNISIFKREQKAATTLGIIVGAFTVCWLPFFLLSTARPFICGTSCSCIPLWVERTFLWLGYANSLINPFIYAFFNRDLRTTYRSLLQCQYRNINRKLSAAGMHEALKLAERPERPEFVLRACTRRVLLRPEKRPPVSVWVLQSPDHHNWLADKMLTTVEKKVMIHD
Sequence of Sodium-dependent serotonin transporter (Homo sapiens) (P31645 whole entry, looked up): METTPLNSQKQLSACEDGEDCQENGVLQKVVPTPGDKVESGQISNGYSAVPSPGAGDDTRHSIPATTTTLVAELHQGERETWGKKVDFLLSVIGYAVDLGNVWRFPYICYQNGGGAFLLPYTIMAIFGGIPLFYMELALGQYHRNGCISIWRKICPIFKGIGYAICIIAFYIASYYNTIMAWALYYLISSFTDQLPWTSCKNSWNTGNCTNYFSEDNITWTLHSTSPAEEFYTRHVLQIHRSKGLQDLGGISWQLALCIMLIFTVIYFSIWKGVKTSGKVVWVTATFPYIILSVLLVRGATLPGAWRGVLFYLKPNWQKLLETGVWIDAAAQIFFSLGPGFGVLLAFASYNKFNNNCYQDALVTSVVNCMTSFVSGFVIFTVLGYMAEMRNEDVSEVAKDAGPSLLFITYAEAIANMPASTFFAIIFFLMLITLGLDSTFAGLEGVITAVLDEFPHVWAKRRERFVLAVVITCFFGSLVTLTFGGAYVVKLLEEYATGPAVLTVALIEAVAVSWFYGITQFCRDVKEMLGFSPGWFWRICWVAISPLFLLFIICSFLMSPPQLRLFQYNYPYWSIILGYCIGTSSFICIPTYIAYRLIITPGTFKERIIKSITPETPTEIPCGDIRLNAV
Sequence of Beta-2 adrenergic receptor (Homo sapiens) (P07550 whole entry, looked up): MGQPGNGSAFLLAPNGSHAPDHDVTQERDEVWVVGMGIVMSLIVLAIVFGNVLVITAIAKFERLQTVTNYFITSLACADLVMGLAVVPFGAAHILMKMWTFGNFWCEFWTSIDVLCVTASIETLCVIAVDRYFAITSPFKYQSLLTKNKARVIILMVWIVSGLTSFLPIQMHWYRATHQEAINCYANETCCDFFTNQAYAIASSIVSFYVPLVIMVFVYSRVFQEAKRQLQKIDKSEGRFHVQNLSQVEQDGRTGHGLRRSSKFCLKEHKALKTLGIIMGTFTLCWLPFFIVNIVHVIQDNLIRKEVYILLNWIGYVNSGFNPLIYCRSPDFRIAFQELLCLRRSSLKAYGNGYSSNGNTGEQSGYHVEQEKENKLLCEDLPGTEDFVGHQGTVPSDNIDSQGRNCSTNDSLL
Sequence of 5-hydroxytryptamine receptor 6 (Homo sapiens) (P50406 whole entry): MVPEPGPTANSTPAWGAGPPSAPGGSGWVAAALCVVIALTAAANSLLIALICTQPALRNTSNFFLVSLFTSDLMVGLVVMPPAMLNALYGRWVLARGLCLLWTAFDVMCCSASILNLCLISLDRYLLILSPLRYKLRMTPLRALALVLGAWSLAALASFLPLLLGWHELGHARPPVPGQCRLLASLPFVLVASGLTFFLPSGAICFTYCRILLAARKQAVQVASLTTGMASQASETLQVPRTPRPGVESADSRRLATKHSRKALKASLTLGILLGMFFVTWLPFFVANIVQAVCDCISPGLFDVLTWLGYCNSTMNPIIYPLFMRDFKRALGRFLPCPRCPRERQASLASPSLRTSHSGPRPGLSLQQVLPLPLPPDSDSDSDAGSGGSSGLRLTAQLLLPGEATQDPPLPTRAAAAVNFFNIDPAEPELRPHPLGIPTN
Sequence of D(2) dopamine receptor (P14416 whole entry): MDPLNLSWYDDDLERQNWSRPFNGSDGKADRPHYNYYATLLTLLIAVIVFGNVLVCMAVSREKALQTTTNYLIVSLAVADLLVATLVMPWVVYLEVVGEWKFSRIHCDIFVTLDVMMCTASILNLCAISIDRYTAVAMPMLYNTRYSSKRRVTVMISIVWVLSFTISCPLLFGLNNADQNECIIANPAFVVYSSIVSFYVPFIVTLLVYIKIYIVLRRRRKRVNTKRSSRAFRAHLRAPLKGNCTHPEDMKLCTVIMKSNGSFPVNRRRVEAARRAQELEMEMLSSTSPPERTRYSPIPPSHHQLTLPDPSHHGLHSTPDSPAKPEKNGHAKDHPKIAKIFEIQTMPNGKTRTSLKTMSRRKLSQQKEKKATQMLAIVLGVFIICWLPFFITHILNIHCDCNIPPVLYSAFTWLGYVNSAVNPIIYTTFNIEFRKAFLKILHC

CCCCN1CCC(COc2nc3ccc(Cl)cc3c3c2CCCCN3)CC1
inhibition [1]: 92% | inhibition [2]: 0%

CCCCCN1CCC(COc2nc3ccccc3c3c2CCCN3)CC1
Ki [3]: 12.5 nM | inhibition [1]: 100% | inhibition [2]: 51%

CCN1CCC(COc2nc3ccccc3c3c2CCCN3)CC1
Ki [3]: 13.1 nM | inhibition [1]: 100% | inhibition [2]: 55%

CCCN1CCC(COc2nc3ccccc3c3c2CCCN3)CC1
inhibition [4]: 70% | inhibition [5]: 12% | inhibition [6]: 0% | Symptoms (Mus musculus [7]): Active | Ki [3]: 2.89 nM | IC50 [8]: 5000 nM | inhibition [9]: 0% | inhibition [10]: 75% | inhibition [11]: 61% | inhibition [12]: 0% | inhibition [13]: 0% | IC50 (Vasopressin V1b receptor): 3200 nM | inhibition [14]: 91% | inhibition [1]: 100% | IC50 (D(2) dopamine receptor): 3400 nM | inhibition [15]: 17% | IC50 [16]: 3400 nM | inhibition [2]: 70% | Stretches (Mus musculus [17]): 24.6 | inhibition [18]: 20% | IC50 (Vasopressin V2 receptor): 11000 nM | inhibition [19]: 0% | inhibition [20]: 13% | inhibition [21]: 36% | Stretches (Mus musculus [22]): 13.8 | inhibition [23]: 79% | inhibition [24]: 0% | Stretches (Mus musculus [25]): 12.5 | IC50 [26]: 0.56 nM | Symptoms (Mus musculus [27]): Active | Stretches (Mus musculus [28]): 19 | IC50 [29]: 9100 nM | LD50 [30]: 37.5 mg/kg | IC50 [31]: 200 nM | inhibition [32]: 23% | inhibition [33]: 39% | IC50 (D(1A) dopamine receptor): > 100000 nM

Cn1cc(C(=O)OCC2CCN(CCNS(C)(=O)=O)CC2)c2ccccc21
Stretches (Mus musculus [17]): 21.8 | Stretches (Mus musculus [34]): 12.8 | Stretches (Mus musculus [28]): 18.2 | Stretches (Mus musculus [35]): 12.3

COC(=O)C(c1ccccc1)C1CCCCN1 (centres undefined) [METHYLPHENIDATE]
Symptoms (Mus musculus [36]): Hyperactivity, irritability, stereotypy

CCCCN1CCC(COc2nc3ccccc3c3c2CCCCN3)CC1
Ki [3]: 16.3 nM | inhibition [1]: 100% | inhibition [2]: 44%

CN1CCC(COc2nc3ccccc3c3c2CCCN3)CC1
Ki [3]: 79.7 nM | inhibition [1]: 100% | inhibition [2]: 52%

CCCCN1CCC(COc2nc3ccc(Cl)cc3c3c2CCCN3)CC1
inhibition [1]: 100% | inhibition [2]: 2%

CCCN1CCC(COc2nc3ccccc3c3c2CCCCN3)CC1
Ki [3]: 12.7 nM | inhibition [1]: 100% | inhibition [2]: 55%

CCCN1CCC(COc2nc3cc(Cl)ccc3c3c2CCCCN3)CC1
inhibition [1]: 98% | inhibition [2]: 0%

CCN1CCC(COc2nc3ccccc3c3c2CCCCN3)CC1
Ki [3]: 10.7 nM | inhibition [1]: 100% | inhibition [2]: 51%

CN1C(C(=O)Nc2ccccn2)=C(O)c2ccccc2S1(=O)=O [PIROXICAM]
Stretches (Mus musculus [37]): 2.4 | Stretches (Mus musculus [17]): 24.6

C=CCN1CCC(COc2nc3ccccc3c3c2CCCN3)CC1
inhibition [1]: 100% | inhibition [2]: 31%

C#CCN1CCC(COc2nc3ccccc3c3c2CCCN3)CC1
inhibition [1]: 100% | inhibition [2]: 15%

c1ccc2c3c(c(OCC4CCNCC4)nc2c1)CCCN3
inhibition [1]: 96% | inhibition [2]: 24%

COc1[nH]c2ccc(F)cc2c1C(=O)OCC1CCN(CCNS(C)(=O)=O)CC1
Stretches (Mus musculus [17]): 20 | Stretches (Mus musculus [34]): 11.5 | Stretches (Mus musculus [28]): 16.5 | Stretches (Mus musculus [35]): 11.2

CCCCN1CCC(COc2nc3ccccc3c3c2CCCN3)CC1
Ki [3]: 10 nM | inhibition [1]: 100% | inhibition [2]: 77%

CCCN1CCC(COc2nc3ccc(Cl)cc3c3c2CCCCN3)CC1
inhibition [1]: 91% | inhibition [2]: 5%

CCCCCN1CCC(COc2nc3ccccc3c3c2CCCCN3)CC1
inhibition [1]: 100% | inhibition [2]: 0%

CCCN1CCC(COc2nc3ccc(Cl)cc3c3c2CCCN3)CC1
inhibition [1]: 100% | inhibition [2]: 0%

CC(=O)Oc1ccccc1C(=O)O [ASPIRIN]
Stretches (Mus musculus [38]): 8.7 | Stretches (Mus musculus [17]): 25.8
